Measured values as given in ChEMBL document CHEMBL1156597, “Structure-activity relationship of kahalalide F synthetic analogues” (J Med Chem, 2008).

What was measured:
HeLa = test: Cytotoxicity against human HeLa cells after 48 hrs by SRB assay; assay type: functional; details: for CC50: read-out: LC50 (the source's name)
In short: (§1)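 Cells grown in RPMI 1640 with 10% FBS and penicillin/streptomycin at 37 °C and 5% CO₂, trypsinized, then seeded at 5 × 10³/well. After 18 h drug-free attachment, samples in DMSO/EtOH/PBS (0.5:0.5:99) were added for 48 h continuous exposure. Cells were fixed with cold TCA (1 h, 4 °C) and stained with SRB (10 min). Tris-solubilized stain read at 490 nm. Triplicate wells, mean ± SD; GI₅₀ derived.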

SK-MEL-28 = test: Cytotoxicity against human SK-MEL-28 cells after 48 hrs by SRB assay; assay type: functional, cell-based; details: Homo sapiens, SK-MEL-28, 48 h; for CC50: read-out: LC50 (the source's name); in short: as §1
LoVo [1] = test: Cytotoxicity against human doxorubicin resistant LoVo cells after 48 hrs by SRB assay; assay type: functional; details: for CC50: read-out: LC50 (the source's name); in short: as §1
[2] = Cytotoxicity against human HeLa-APL cells after 48 hrs by SRB assay; assay type: functional; in short: as §1
LNCaP = test: Cytotoxicity against human LNcaP cells after 48 hrs by SRB assay; assay type: functional; details: for CC50: read-out: LC50 (the source's name); in short: as §1
[3] = Cytotoxicity against human IGROV cells after 48 hrs by SRB assay; assay type: functional; details: for CC50: read-out: LC50 (the source's name); in short: as §1
K562 = test: Cytotoxicity against human K562 cells after 48 hrs by SRB assay; assay type: functional; details: K562, 48 h; for CC50: read-out: LC50 (the source's name); in short: as §1
LoVo [4] = test: Cytotoxicity against human LoVo cells after 48 hrs by SRB assay; assay type: functional; details: for CC50: read-out: LC50 (the source's name)
PANC-1 = test: Cytotoxicity against human PANC1 cells after 48 hrs by SRB assay; assay type: functional; details: PANC-1, 48 h; for CC50: read-out: LC50 (the source's name); in short: as §1
HT-29 = test: Cytotoxicity against human HT29 cells after 48 hrs by SRB assay; assay type: functional, cell-based; details: Homo sapiens, HT-29, 48 h; for CC50: read-out: LC50 (the source's name); in short: as §1
DU-145 = test: Cytotoxicity against human DU145 cells after 48 hrs by SRB assay; assay type: functional, cell-based; details: Homo sapiens, DU-145, 48 h; for CC50: read-out: LC50 (the source's name); in short: as §1
SK-BR-3 = test: Cytotoxicity against human SKBR3 cells after 48 hrs by SRB assay; assay type: functional; details: SK-BR-3, 48 h; for CC50: read-out: LC50 (the source's name); in short: as §1
[5] = Cytotoxicity against human IGROV-ET cells after 48 hrs by SRB assay; assay type: functional; details: for CC50: read-out: LC50 (the source's name); in short: as §1
A549 = test: Cytotoxicity against human A549 cells after 48 hrs by SRB assay; assay type: functional, cell-based; details: Homo sapiens, A549, 48 h; in short: as §1

C/C=C1\NC(=O)[C@H](Cc2ccccc2)NC(=O)[C@@H](C(C)C)NC(=O)[C@@H]([C@H](C)CC)NC(=O)[C@H](NC(=O)[C@H](NC(=O)[C@H](CCCN)NC(=O)[C@H]2CCCN2C(=O)[C@H](NC(=O)[C@@H](NC(=O)[C@@H](NC(=O)[C@H](NC(=O)CCCCCCCCCCCCCCC)C(C)C)[C@@H](C)O)C(C)C)C(C)C)[C@H](C)CC)[C@H](C)OC(=O)[C@H](C(C)C)NC1=O
CC50 (HeLa): 151 nM | GI50 (SK-MEL-28): 123 nM | GI50 (SK-MEL-28; read-out: GI50): 138 nM | CC50 (SK-MEL-28): 110 nM | GI50 (LoVo [1]): 264 nM | TGI (LoVo [1]): 262 nM | CC50 (LoVo [1]): 258 nM | GI50 [2]: 326 nM | LC50 (concentration giving 50% net cell kill) [2]: 513 nM | TGI [2]: 479 nM | GI50 (LNCaP): 129 nM | TGI (LNCaP): 118 nM | CC50 (LNCaP): 107 nM | GI50 [3]: 92.6 nM | GI50 ([3]; read-out: GI50): 191 nM | CC50 [3]: 62.2 nM | GI50 (K562): 124 nM | TGI (K562): 314 nM | CC50 (K562): 703 nM | GI50 (LoVo [4]): 300 nM | TGI (LoVo [4]): 293 nM | CC50 (LoVo [4]): 286 nM | GI50 (PANC-1): 203 nM | TGI (PANC-1): 1370 nM | CC50 (PANC-1): 1300 nM | CC50 (HT-29): 72.7 nM | GI50 (DU-145): 126 nM | GI50 (DU-145; read-out: GI50): 145 nM | CC50 (DU-145): 111 nM | GI50 (SK-BR-3): 39.8 nM | GI50 (SK-BR-3; read-out: GI50): 43.9 nM | CC50 (SK-BR-3): 36 nM | GI50 [5]: 140 nM | GI50 ([5]; read-out: GI50): 345 nM | CC50 [5]: 79.1 nM | GI50 (A549): 126 nM | LC50 (A549): 117 nM | GI50 (A549; read-out: GI50): 1370 nM

C/C=C1\NC(=O)[C@H](Cc2ccccc2)NC(=O)[C@@H](C(C)C)NC(=O)[C@@H]([C@H](C)CC)NC(=O)[C@H](NC(=O)[C@H](NC(=O)[C@H](CCCN)NC(=O)[C@H]2CCCN2C(=O)[C@H](NC(=O)[C@@H](NC(=O)[C@@H](NC(=O)[C@H](NC(=O)CC[C@H](C)CC)C(C)C)[C@@H](C)O)C(C)C)C(C)C)[C@H](C)CC)[C@H](C)OC(=O)[C@H](C(C)C)NC1=O
CC50 (HeLa): 971 nM | TGI (SK-MEL-28): 1270 nM | GI50 (SK-MEL-28; read-out: GI50): 1370 nM | CC50 (SK-MEL-28): 1160 nM | GI50 (LoVo [1]): 690 nM | TGI (LoVo [1]): 1040 nM | CC50 (LoVo [1]): 1660 nM | GI50 [2]: 1420 nM | LC50 (concentration giving 50% net cell kill) [2]: 1240 nM | TGI [2]: 1420 nM | GI50 (LNCaP): 1470 nM | TGI (LNCaP): 1290 nM | CC50 (LNCaP): 1130 nM | GI50 [3]: 776 nM | GI50 ([3]; read-out: GI50): 1520 nM | CC50 [3]: 551 nM | GI50 (K562): 2180 nM | TGI (K562): 1930 nM | CC50 (K562): 1930 nM | GI50 (LoVo [4]): 690 nM | TGI (LoVo [4]): 1180 nM | CC50 (LoVo [4]): 1890 nM | CC50 (PANC-1): 1640 nM | CC50 (HT-29): 668 nM | TGI (DU-145): 1270 nM | GI50 (DU-145; read-out: GI50): 1440 nM | CC50 (DU-145): 1130 nM | TGI (SK-BR-3): 425 nM | GI50 (SK-BR-3; read-out: GI50): 469 nM | CC50 (SK-BR-3): 383 nM | GI50 [5]: 920 nM | GI50 ([5]; read-out: GI50): 1900 nM | CC50 [5]: 614 nM | LC50 (A549): 1360 nM | TGI (A549): 1420 nM | GI50 (A549; read-out: GI50): 1480 nM

C/C=C1\NC(=O)[C@H](Cc2ccccc2)NC(=O)[C@@H](C(C)C)NC(=O)[C@@H]([C@H](C)CC)NC(=O)[C@H](NC(=O)[C@H](NC(=O)[C@H](CCCN)NC(=O)[C@H]2CCCN2C(=O)[C@H](NC(=O)[C@@H](NC(=O)CNC(=O)[C@H](NC(=O)CCCC(C)C)C(C)C)C(C)C)C(C)C)[C@H](C)CC)[C@H](C)OC(=O)[C@H](C(C)C)NC1=O
GI50 (HeLa): 250 nM | TGI (HeLa): 471 nM | CC50 (HeLa): 755 nM | GI50 (SK-MEL-28): 283 nM | GI50 (SK-MEL-28; read-out: GI50): 205 nM | CC50 (SK-MEL-28): 717 nM | GI50 (LoVo [1]): 2390 nM | TGI (LoVo [1]): 3040 nM | CC50 (LoVo [1]): 3850 nM | GI50 [2]: 230 nM | LC50 (concentration giving 50% net cell kill) [2]: 684 nM | TGI [2]: 421 nM | GI50 (LNCaP): 233 nM | TGI (LNCaP): 988 nM | CC50 (LNCaP): 988 nM | GI50 [3]: 83.7 nM | GI50 ([3]; read-out: GI50): 80.7 nM | CC50 [3]: 139 nM | GI50 (K562): 129 nM | TGI (K562): 208 nM | CC50 (K562): 744 nM | GI50 (LoVo [4]): 597 nM | TGI (LoVo [4]): 1130 nM | CC50 (LoVo [4]): 828 nM | GI50 (PANC-1): 515 nM | TGI (PANC-1): 1070 nM | CC50 (PANC-1): 1990 nM | GI50 (HT-29): 893 nM | TGI (HT-29): 1850 nM | CC50 (HT-29): 796 nM | GI50 (DU-145): 994 nM | GI50 (DU-145; read-out: GI50): 572 nM | CC50 (DU-145): 1360 nM | TGI (SK-BR-3): 819 nM | GI50 (SK-BR-3; read-out: GI50): 629 nM | CC50 (SK-BR-3): 512 nM | GI50 [5]: 232 nM | GI50 ([5]; read-out: GI50): 197 nM | CC50 [5]: 566 nM | GI50 (A549): 622 nM | GI50 (A549; read-out: GI50): 524 nM
